The source of these data is ChEMBL document CHEMBL1144484, “High selective leishmanicidal activity of 3-hydroxy-2-methylene-3-(4-bromophenyl)propanenitrile and analogous compounds” (Eur J Med Chem, 2007).

The nature of data set [1]: Cytotoxicity against mouse peritoneal macrophages assessed as LDH release at 50 uM after 48 hrs. The data set is classed as cell-based. Particulars: peritoneal macrophage cell. In outline: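 Uninfected adherent mouse peritoneal macrophages exposed to compound for 48 h at 37 °C. LDH released into the medium measured with a commercial kit. 2% Triton X-100 set maximum release and 1% DMSO set minimum. Triplicate means with SD.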
(In general: Release of lactate dehydrogenase indicates damage to the cell membrane.)

For data set [2], the system named is Leishmania amazonensis. The experiment in a line: Antileishmanial activity against GFP tagged Leishmania amazonensis Josefa promastigote at 50 uM. The format is functional. In outline:
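Triplicate wells of 10⁵ GFP-transfected promastigotes in DMEM with 5% serum and 1% DMSO, with compound, held 72 h at 27 °C. Fluorescence intensity read on a plate fluorometer. Results given as percent inhibition, mean of triplicates with SD.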

In data set [3] the test system is Leishmania amazonensis. The experiment in a line: Antileishmanial activity against GFP tagged Leishmania amazonensis Josefa amastigote infected mouse peritoneal macrophages at 50 uM after 72 hrs. The data set is classed as functional. In outline: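 GFP L. amazonensis (Josefa)-infected mouse peritoneal macrophages (10⁶ cells, 5 × 10⁶ promastigotes, 4 h at 37 °C), washed, exposed to compound for 72 h in 1% DMSO. Monolayer fluorescence measured. Percent inhibition scaled between untreated infected cells and uninfected macrophages. Vehicle control was 1% DMSO. Triplicate means with SD.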

Data set [4] concerns Peritoneal macrophage cell. Description: Effect on nitric oxide production in mouse peritoneal macrophages at 50 uM after 48 hrs. The data set is classed as functional. Put shortly:
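Supernatants from mouse peritoneal macrophage cultures incubated 48 h with compound. Nitrite measured by a modified Griess method. IFN-gamma at 10 U/ml served as positive control. Triplicate means.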

Data set [5] relates to Leishmania amazonensis. The experiment in a line: Antiamastigote activity against GFP tagged […] amastigote infected mouse peritoneal macrophages. The data set is classed as functional, organism-based. In outline: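 Mouse peritoneal macrophages (10⁶) infected 4 h at 37 °C with 5 × 10⁶ GFP-expressing L. amazonensis (Josefa) promastigotes, washed, then cultured 72 h with compound in 1% DMSO. Monolayer fluorescence read as parasite growth. Uninfected macrophages set maximum inhibition and untreated infected cells set minimum. IC50 obtained by linear regression.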

Take `C=C(C#N)C(O)c1cc(OC)ccc1OC` (stereo unspecified): the Activity is 0% in data set [1], 22.3% in the data set on Leishmania amazonensis [2], 35.3% in the data set with Leishmania amazonensis [3] and -4.9 µM in data set [4].
`C=C(C#N)C(O)c1ccccc1` (stereo unspecified) showed an IC50 in the data set with Leishmania amazonensis [5] of 49.3 µM. For the same molecule, the Activity in data set [1] is 0%; in the data set with Leishmania amazonensis [2], 42.2%; with Leishmania amazonensis [3], 48.1%; in data set [4] it was -1.6 µM.
Turning to `C=C(C#N)C(O)c1ccc(C(F)(F)F)cc1` (stereo unspecified), the Activity was 36.3% in data set [1], 62.8% with Leishmania amazonensis [2], 86% with Leishmania amazonensis [3] and -4 µM in data set [4].
Taken in the same sequence, the figures for `C=C(C#N)C(O)c1ccc2c(c1)OCO2` (stereo unspecified) were 0%, 25.5%, 9.1% and -2.1 µM.
For the molecule `C=C(C#N)C(O)c1ccc(Br)cc1` (stereo unspecified), 12.5 µM corresponded to half-maximal inhibition in the data set with Leishmania amazonensis [5] (IC50). Also, the Activity was determined as 0% in data set [1], 17.5% in the data set on Leishmania amazonensis [2], 84.3% in the data set with Leishmania amazonensis [3] and 2.5 µM in data set [4].
As to `C=C(C(=O)OC)C(O)c1ccc([N+](=O)[O-])cc1` (stereo unspecified), the Activity in data set [1] is 41.6%; in the data set on Leishmania amazonensis [2], 67.3%; in the data set with Leishmania amazonensis [3], 80.6%; in data set [4] it was -3.7 µM.
Taken in the same sequence, the figures for `C=C(C#N)C(OC(C)=O)c1ccc([N+](=O)[O-])cc1` (stereo unspecified) were 0%, 59.3%, 21.5% and 0 µM.
On the same counts, the results for `C=C(C(=O)OC)C(O)c1ccc(F)cc1` (stereo unspecified) are 0%, 32.4%, 33.6% and -4.8 µM.
Turning to `C=C(C#N)C(O)c1ccc2ccccc2c1` (stereo unspecified), the IC50 with Leishmania amazonensis [5] came to 11.2 µM. For the same molecule, the Activity in data set [1] was 26.6%; in the data set with Leishmania amazonensis [2] it was 24%; in the data set with Leishmania amazonensis [3] it was 95.6%; in data set [4] it was -7.1 µM.
Taken in the same sequence, the figures for `C=C(C(=O)OC)C(O)c1ccc(C(F)(F)F)cc1` (stereo unspecified) were 42.8 µM, 36.2%, 67.6%, 89% and -3.5 µM.
On to `C=C(C(=O)OC)C(O)c1ccccc1` (stereo unspecified), for which the Activity in data set [1] is 0%; with Leishmania amazonensis [2] it was 37.6%; in the data set with Leishmania amazonensis [3] it was 14.4%; in data set [4], -2.1 µM.
On the same counts, the results for `C=C(C#N)C(O)c1ccc([N+](=O)[O-])cc1` (stereo unspecified) are 41.7%, 47%, 93.9% and 5 µM.
On to `C=C(C(=O)OC)C(O)c1ccc(C)cc1` (stereo unspecified), for which the Activity was 0% in data set [1], 32.4% in the data set on Leishmania amazonensis [2], 28.7% with Leishmania amazonensis [3] and -3.7 µM in data set [4].
Taken in the same sequence, the figures for `C=C(C#N)C(O)c1ccc(O)c(OC)c1` (stereo unspecified) were 0%, 6.6%, 19.7% and -2.3 µM.
With `C=C(C(=O)OC)C(O)c1cccnc1` (stereo unspecified), the Activity in data set [1] is 13.2%; in the data set with Leishmania amazonensis [2], 39.6%; in the data set on Leishmania amazonensis [3], 8.9%; in data set [4] it was 0.1 µM.
On the same counts, the results for `C=C(C#N)C(O)c1ccccc1OC` (stereo unspecified) are 6.1%, 30%, 14.7% and 0.4 µM.
In the case of pentostam, the figures for the Activity (with Leishmania amazonensis [2]; with Leishmania amazonensis [3]; in data set [4]) were 0%, 35.3% and 0 µM, respectively.

A word on the IC50: it is the concentration at which inhibition is half-maximal.
